From PubChem
The list is not random: actives were taken first. Their share in the collection is about 2%.
Insulin prom inh: TRM-6 insulin promoter activity inhibition; inhibition, % at 2 µM; TRM-6 cells (human fetal islet line), insulin promoter-eGFP reporter, imaging; reporter expression induced with tamoxifen; AID 1273; hit rate 0.9% among 130,000;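 active = inhibition above the mean plus 3 SD, with well images judged a real hit on visual review, cut at about 60% in these data, passing the limit was not always enough; inconclusive = inhibition over the cutoff but images rejected on review; inactive = inhibition not above the cutoff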
Ins promoter up: MIN6 insulin promoter up-regulation | MIN6 insulin promoter-GFP reporter, high-content imaging; active compounds read high | z-score at 5 µM | hit rate 0.3% among 190,000 | AID 1625;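 active = z-score above 3 at 5 µM with at least 500 cells counted in the well; inconclusive = wells under 500 cells, flagged as cytotoxic or low count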
Autophagy mod: autophagy modulation, high-content screen; MEF GFP-LC3 puncta imaging; test concentration mostly 10 µM; calls only at 10 µM (by protocol); hit rate 0.98% among 190,000; AID 463193;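 active = percentage of spot-positive cells more than 3 SD above its plate mean, without a fluorescence outlier flag or 80% toxicity; inconclusive = no clear call, values can overlap the other calls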;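 also: spot-positive cell cutoff set from DMSO-treated cells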
Dynein cargo inh: blocks dynein driven cargo transport along microtubules; 3617.4 mouse cells, GR-EGFP nuclear translocation imaging; test concentration mostly 20 µM; stimulated with dexamethasone, 1 µM; active compounds read low; z-score, hits read low; hit rate 0.47% among 220,000;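 active = plate z-score of nuclear minus cytoplasmic receptor signal below a set negative limit, without overly bright fluorescence or cell loss, cut at about -3.5 in these data, passing the limit was not always enough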;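 also: z-score of nuclear minus cytoplasmic ring GR-EGFP intensity difference per well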
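Buffer or medium: Induction medium lacking tetracycline, stripped serum | Also added: Dexamethasone agonist, 1.0 µM final, for 30 min | Timing: 48 h induction, 1 h compound, 30 min dex at 37 °C | Detection: Formaldehyde fixation, Hoechst nuclear stain, 10x automated fluorescence imaging | Measure: Nuclear versus cytoplasmic GR-EGFP signal, averaged per well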
Dynein inh conf: dynein cargo transport inhibition, confirmation | shares compounds with Dynein cargo inh | 3617.4 GR-EGFP nuclear translocation imaging, dexamethasone-induced | calls only at 20 µM | hit rate 69% among 1,000 | AID 463116;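 active = inhibition of receptor movement into the nucleus at or above a set limit in both runs, with normal cell brightness and cell count; inconclusive = limit reached in only one run, brightness and count normal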;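 also: dexamethasone at 1 µM final in well for 30 min; nuclear minus cytoplasmic GR-EGFP mean intensity difference in channel 2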
Active calls of the source: *; i = inactive; ? = inconclusive; . = no result shown; + = active, no number.

SMILES	Insulin prom inh	Ins promoter up	Autophagy mod	Dynein cargo inh	Dynein inh conf
Fc1ccc(-n2cc(-c3ccccc3)c3c(N4CCOCC4)ncnc32)cc1	-92.6	-2.22	i	-0.291	.
Cc1[nH]c2ccc(-c3nnc(SCC(=O)c4ccc(F)cc4)o3)cc2c1C	50.0	0.03	i	-0.462	.
COc1cc2c(cc1OC)CN(CCC(=O)c1ccc(Br)cc1)CC2	60.0	-0.23	i	-4.06*	?
CCOC(=S)SCC(=O)Nc1nc(C)c(C)s1	.	-0.04	.	-3.9*	+
O=c1c(Cl)c(NCCCO)cnn1-c1nc2ccccc2[nH]1	37.2	-0.5	i	-4.23*	+
C/C(=N/N1CCN(Cc2cccc3ccccc23)CC1)c1ccco1	.	-0.22	.	-0.289	.
CNC(=O)c1nnsc1S(=O)(=O)c1ccc(Cl)cc1	i	0.44	i	-4.01*	+
CCOC(=O)N1CCN(C2=Nc3cccc4cccc2c34)CC1	.	-0.29	i	-1.44	.
CCCN1C(=O)/C(=C/C=C2\N(CC)c3ccccc3C2(C)C)SC1=S	-17.8	.	+	-7.89	i
Cc1cc(-n2c(C)cc(C(=O)CCl)c2C)no1	.	-3.18	?	-7.33*	+
Cc1ccc(C(=O)OCn2ncc(Cl)c(Cl)c2=O)cc1	-193.6	?	?	-3.8*	+
CC(C)(C)OC(=O)NCCc1nnc(SCc2ccccc2Cl)o1	-9.7	-1.86	i	-1.04	.
O=C(Cc1ccc(Cl)c(Cl)c1)Nc1ccc2[nH]c(=O)[nH]c2c1	.	-0.13	i	-0.472	.
CCCCN1C(=O)/C(=C/C=C2\Oc3ccccc3N2CC)SC1=S	.	.	+	-4.62	+
Oc1c(Cl)cc(Cl)c2c1NCCC2	17.5	0.94	i	-4.74*	i
COc1cccc(/C=C/C(=O)c2ccc(NS(=O)(=O)c3ccc(C)cc3)cc2)c1	.	-0.12	i	3.6	.
COC(=O)CCC(=O)Nc1cccc([N+](=O)[O-])c1	18.2	-0.3	i	1.03	.
CCN(CC)CCNC(=S)Nc1ccc2nc(N3CCCC3)cc(C)c2c1	27.3	-1.41	i	1.1	.
Cc1ccc(C(=O)/C=C/c2ccccc2)o1	-26.7	-0.31	i	-3.73*	?
Cc1ccc2nc(Nc3ccc4[nH]c(=O)[nH]c4c3)c(-n3nc(C)cc3C)nc2c1	27.8	-0.14	i	-4.37	i
Cc1cc2oc(=O)cc(Cn3ncc(Cl)c(Cl)c3=O)c2cc1Cl	.	?	+	-6.11*	+
Cc1ccc(-c2cc(N)n(-c3ccc(F)cc3)n2)cc1	.	-0.32	i	0.616	.
Cc1onc(-c2ccccc2)c1-c1nc2cc(Cl)ccc2c(=O)o1	.	0.02	.	-3.84*	+
Cc1ccc(C(=O)/C=C/c2ccccc2[N+](=O)[O-])cc1	.	-0.04	i	-4.67*	+
O=C(c1nnsc1S(=O)c1ccc(Cl)cc1)N1CCOCC1 (stereo not drawn)	-218.2	0.35	i	-4.77*	+
SMILES	Insulin prom inh	Ins promoter up	Autophagy mod	Dynein cargo inh	Dynein inh conf
Cc1ccc(C)c(C(=O)Cn2ncc(Cl)c(Cl)c2=O)c1	-269.2	-0.36	i	-4.71*	?
COc1ccc(CCn2c(-c3ccc(OC)cc3)nc3c(c(=O)c4ccccc4n3C)c2=O)cc1	.	-1.03	.	0.413	.
COc1ccc(C(=O)CNc2ccc(C)cc2C)cc1	.	.	.	-0.409	.
COc1ccccc1-[n+]1c(C)cc(/C=C2\Sc3ccccc3N2C)cc1C	.	?	.	-5	+
O=C(CC1Sc2ncnn2C1=O)Nc1ccc(Cl)cc1 (stereo not drawn)	.	0.15	i	-3.61*	i
COc1cc2c(cc1OC)C(Cc1ccc(O)cc1)N(C)CC2 (stereo not drawn)	-21.4	-0.25	i	-4.68*	i
CC(C)N1C(=O)/C(=C\c2nc3ccccc3c(=O)n2-c2ccccc2)c2ccccc21	-9.4	-1.37	i	-5.04*	+
O=C(NCc1cccnc1)/C(=C\c1ccc(-c2ccc(Br)cc2)o1)S(=O)(=O)c1ccccc1	3.7	-1.59	i	-4.57*	+
Cc1ccc(NC2Sc3ccccc3NC2=O)cc1Cl (stereo not drawn)	.	-0.15	.	0.763	.
Oc1ccc(/C=N/NC(=S)N2CCOCC2)cc1	.	1.2	i	0.837	.
CCCCc1ccc(/C=C2\C(=O)c3ccccc3C(O)=C2C(=O)OCC)cc1	.	-1.3	i	-4.25*	+
CCN1C(=O)/C(=C/C=C2/SCCN2C)SC1=S	.	1.71	i	-0.328	.
CCOC(=O)c1cc(C)nc(Sc2ccc(C)cc2)c1C#N	.	0.11	.	-0.636	.
O=C(CCc1n[nH]c(=O)[nH]c1=O)Nc1cccc([N+](=O)[O-])c1	55.0	.	i	-0.0309	.
CC(C)c1csc(CN2CCC(CO)(Cc3cccc(F)c3)CC2)n1	.	0.82	i	-0.46	.
CCn1cc(CNC(=S)Nc2cccc3ccccc23)cn1	.	0.09	i	1.64	.
O=C(CCl)N1N=C(c2cccs2)CC1c1ccco1 (stereo not drawn)	.	-0.21	i	-4.67*	+
Cc1ccc(CNC(=O)CN(C)S(=O)(=O)c2cccs2)cc1	15.0	.	i	2.21	.
Cn1nnnc1SC1CC(=O)N(c2ccccc2)C1=O (stereo not drawn)	.	-0.42	i	-4.6*	+
CN1C(=S)N(c2cccnc2)C(=O)/C1=C\c1ccc(C(C)(C)C)cc1	-8.3	-0.26	i	-3.74*	?
CN1CCN(S(=O)(=O)c2ccc(Sc3nnnn3-c3ccccc3)c([N+](=O)[O-])c2)CC1	16.7	.	i	-3.5*	+
CCc1ccc(OS(=O)(=O)c2cn(C)c(=O)n(C)c2=O)cc1	-118.2	0.1	i	0.774	.
Cc1ccc(OCCCCNC2CCCC(C)C2C)c(C)c1 (stereo not drawn)	.	-0.83	i	-1.12	.
Nc1nnnn1/N=C/c1ccc(O)cc1	.	.	i	0.231	.
O=C(Nc1ccccc1)c1nnsc1S(=O)c1ccc(Cl)cc1 (stereo not drawn)	27.6	-0.28	i	-3.53*	+
SMILES	Insulin prom inh	Ins promoter up	Autophagy mod	Dynein cargo inh	Dynein inh conf
O=[N+]([O-])c1ccc(C2=NN(c3ccccc3)C(c3ccco3)C2)cc1 (stereo not drawn)	.	.	.	-8.19	i
O=C(CCl)N(c1ccc(Cl)cc1)c1c[nH]c2ccccc12	-257.1	?	i	-5.32*	+
CC(C)NC(=O)CC(=O)NN=C1CCCCC1	.	-0.46	i	-0.735	.
CCOC(=O)C1(C)Oc2ccc(S(=O)(=O)CC)cc2NC1=O (stereo not drawn)	46.1	-0.21	i	0.297	.
Cc1ccc(C(C)C)c(OCC(=O)NN=C(CCl)CCl)c1	.	-0.52	.	-4.57*	+
Cc1ccc(C(=O)NCCc2ccc(F)cc2)s1	.	0.6	i	0.26	.
CC(=O)N1c2ccccc2C(CBr)=CC1(C)C	.	0.51	.	-5.23*	i
CCOC(=O)CCSc1nc(C)cc(C(F)(F)F)c1C#N	-355.6	2.28	+	-9.03	i
Cc1cccc(NC2=CC(=O)CC(C)(C)C2)c1C	.	0.03	i	0.502	.
